Activity calls are given as the source filed them. The calls are words filed in the database; no cut-off is given here.
How the values were obtained:
[1] = biological target: T1, Casein kinase II subunit alpha (Homo sapiens, UniProt P68400); test: Inhibition of recombinant human GST-tagged CK2alpha in presence of ATP by radiometric kinase assay
Target sequence in this assay (P68400 whole entry): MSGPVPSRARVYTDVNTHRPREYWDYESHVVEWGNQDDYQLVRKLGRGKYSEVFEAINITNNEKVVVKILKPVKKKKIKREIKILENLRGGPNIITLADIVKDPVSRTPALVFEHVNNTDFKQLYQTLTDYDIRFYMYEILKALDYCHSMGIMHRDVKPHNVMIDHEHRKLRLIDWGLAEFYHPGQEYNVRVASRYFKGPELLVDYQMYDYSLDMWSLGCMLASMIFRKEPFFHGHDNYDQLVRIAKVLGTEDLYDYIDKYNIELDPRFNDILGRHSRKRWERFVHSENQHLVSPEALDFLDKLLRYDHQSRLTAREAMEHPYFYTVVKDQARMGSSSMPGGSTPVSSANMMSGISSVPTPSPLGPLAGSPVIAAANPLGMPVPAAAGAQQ

786-0 [2] = test: Growth inhibition of human 786-0 cells at 25 uM after 24 hrs by MTT assay relative to control; format: functional; conditions: 786-0, 24 h, read-out: GI
Homo sapiens = organism: Homo sapiens; test: Inhibition of human PI3K assessed as reduction in enzyme activity at 5 uM in presence of ATP relative to control
[3] = biological target: Serine/threonine-protein kinase pim-1 (Homo sapiens) (UniProt P11309); test: Inhibition of recombinant full length human His-tagged PIM1 expressed in baculovirus expression system assessed as reduction in enzyme activity at 5 uM in presence of ATP relative to control
Sequence of Serine/threonine-protein kinase pim-1 (Homo sapiens) (P11309 whole entry, looked up): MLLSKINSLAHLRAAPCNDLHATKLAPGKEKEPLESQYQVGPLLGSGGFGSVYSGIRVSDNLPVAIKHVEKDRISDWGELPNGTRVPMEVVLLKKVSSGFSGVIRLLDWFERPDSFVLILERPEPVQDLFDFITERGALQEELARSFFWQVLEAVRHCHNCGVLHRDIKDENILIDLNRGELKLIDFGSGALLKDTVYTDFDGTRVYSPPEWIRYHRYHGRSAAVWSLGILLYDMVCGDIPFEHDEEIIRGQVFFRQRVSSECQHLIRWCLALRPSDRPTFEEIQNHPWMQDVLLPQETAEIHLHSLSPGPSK

DU-145 = test: Growth inhibition of human DU145 cells after 24 hrs by MTT assay; format: functional; conditions: DU-145, 24 h
[4] = biological target: Dual specificity protein kinase CLK1 (Homo sapiens) (UniProt P49759); conditions: 5 uM
Sequence of Dual specificity protein kinase CLK1 (Homo sapiens) (P49759 whole entry, looked up): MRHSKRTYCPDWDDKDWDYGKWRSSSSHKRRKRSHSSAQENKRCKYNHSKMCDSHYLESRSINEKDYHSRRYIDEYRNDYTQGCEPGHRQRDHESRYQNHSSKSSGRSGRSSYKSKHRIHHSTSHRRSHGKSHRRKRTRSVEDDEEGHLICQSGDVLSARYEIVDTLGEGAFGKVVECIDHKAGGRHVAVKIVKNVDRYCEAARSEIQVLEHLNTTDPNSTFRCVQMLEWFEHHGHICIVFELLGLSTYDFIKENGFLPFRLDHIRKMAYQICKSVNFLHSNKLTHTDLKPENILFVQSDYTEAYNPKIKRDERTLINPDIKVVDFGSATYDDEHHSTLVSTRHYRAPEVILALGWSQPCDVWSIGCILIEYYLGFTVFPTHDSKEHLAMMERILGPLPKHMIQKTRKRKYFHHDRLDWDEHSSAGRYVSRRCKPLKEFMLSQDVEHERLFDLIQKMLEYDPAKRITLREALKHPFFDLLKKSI

[5] = biological target: Activin receptor type-1 (Homo sapiens) (UniProt Q04771); test: Inhibition of recombinant human catalytic GST-tagged ACVR1 expressed in baculovirus expression system assessed as reduction in enzyme activity at 5 uM in presence of ATP relative to control
Sequence of Activin receptor type-1 (Homo sapiens) (Q04771 whole entry): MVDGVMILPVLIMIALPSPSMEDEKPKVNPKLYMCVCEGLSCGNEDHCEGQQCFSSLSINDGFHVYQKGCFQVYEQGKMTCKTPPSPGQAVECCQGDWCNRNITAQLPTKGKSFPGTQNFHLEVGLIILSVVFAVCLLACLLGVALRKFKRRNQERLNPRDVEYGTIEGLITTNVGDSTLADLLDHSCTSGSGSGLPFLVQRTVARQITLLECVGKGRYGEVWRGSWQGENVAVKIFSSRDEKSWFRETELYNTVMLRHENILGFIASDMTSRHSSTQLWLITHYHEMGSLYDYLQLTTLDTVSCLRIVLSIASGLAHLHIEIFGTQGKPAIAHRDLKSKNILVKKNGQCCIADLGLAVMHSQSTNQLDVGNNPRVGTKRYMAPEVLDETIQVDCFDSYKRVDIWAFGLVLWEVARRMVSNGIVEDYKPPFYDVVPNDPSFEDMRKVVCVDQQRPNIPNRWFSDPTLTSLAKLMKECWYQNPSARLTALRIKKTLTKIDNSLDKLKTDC

[6] = biological target: Dual specificity protein kinase CLK4 (Homo sapiens) (UniProt Q9HAZ1); test: Inhibition of recombinant full length human GST-tagged CLK4 expressed in baculovirus expression system assessed as reduction in enzyme activity at 5 uM in presence of ATP relative to control
[7] = biological target: Epidermal growth factor receptor (Homo sapiens) (UniProt P00533); test: Inhibition of human EGFR assessed as reduction in enzyme activity at 5 uM in presence of ATP relative to control; set-up: scale not given: the % may be the effect or the level left
[8] = biological target: Serine/threonine-protein kinase pim-1 (Homo sapiens) (UniProt P11309); test: Inhibition of human PIM1 assessed as reduction in enzyme activity at 5 uM in presence of ATP relative to control; set-up: scale not given: the % may be the effect or the level left
[9] = biological target: Glycogen synthase kinase-3 beta (Homo sapiens) (UniProt P49841); test: Inhibition of recombinant full length human His-tagged GSK3beta expressed in baculovirus expression system assessed as reduction in enzyme activity at 5 uM in presence of ATP relative to control
Sequence of Glycogen synthase kinase-3 beta (Homo sapiens) (P49841 whole entry, looked up): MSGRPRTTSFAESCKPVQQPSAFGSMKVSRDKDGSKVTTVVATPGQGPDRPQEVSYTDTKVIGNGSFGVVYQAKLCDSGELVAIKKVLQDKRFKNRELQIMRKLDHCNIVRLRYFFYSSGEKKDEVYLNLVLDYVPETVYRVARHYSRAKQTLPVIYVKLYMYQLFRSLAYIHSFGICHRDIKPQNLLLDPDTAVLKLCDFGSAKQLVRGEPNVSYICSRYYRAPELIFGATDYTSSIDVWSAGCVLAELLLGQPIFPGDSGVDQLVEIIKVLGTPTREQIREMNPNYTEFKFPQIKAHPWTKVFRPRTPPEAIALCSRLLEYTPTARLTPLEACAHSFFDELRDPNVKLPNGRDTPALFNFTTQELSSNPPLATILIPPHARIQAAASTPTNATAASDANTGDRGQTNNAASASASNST

[10] = biological target: Receptor tyrosine-protein kinase erbB-2 (Homo sapiens) (UniProt P04626); test: Inhibition of human His-tagged ERBB2 expressed in baculovirus expression system assessed as reduction in enzyme activity at 5 uM in presence of ATP relative to control; set-up: scale not given: the % may be the effect or the level left
Sequence of Receptor tyrosine-protein kinase erbB-2 (Homo sapiens) (P04626 whole entry): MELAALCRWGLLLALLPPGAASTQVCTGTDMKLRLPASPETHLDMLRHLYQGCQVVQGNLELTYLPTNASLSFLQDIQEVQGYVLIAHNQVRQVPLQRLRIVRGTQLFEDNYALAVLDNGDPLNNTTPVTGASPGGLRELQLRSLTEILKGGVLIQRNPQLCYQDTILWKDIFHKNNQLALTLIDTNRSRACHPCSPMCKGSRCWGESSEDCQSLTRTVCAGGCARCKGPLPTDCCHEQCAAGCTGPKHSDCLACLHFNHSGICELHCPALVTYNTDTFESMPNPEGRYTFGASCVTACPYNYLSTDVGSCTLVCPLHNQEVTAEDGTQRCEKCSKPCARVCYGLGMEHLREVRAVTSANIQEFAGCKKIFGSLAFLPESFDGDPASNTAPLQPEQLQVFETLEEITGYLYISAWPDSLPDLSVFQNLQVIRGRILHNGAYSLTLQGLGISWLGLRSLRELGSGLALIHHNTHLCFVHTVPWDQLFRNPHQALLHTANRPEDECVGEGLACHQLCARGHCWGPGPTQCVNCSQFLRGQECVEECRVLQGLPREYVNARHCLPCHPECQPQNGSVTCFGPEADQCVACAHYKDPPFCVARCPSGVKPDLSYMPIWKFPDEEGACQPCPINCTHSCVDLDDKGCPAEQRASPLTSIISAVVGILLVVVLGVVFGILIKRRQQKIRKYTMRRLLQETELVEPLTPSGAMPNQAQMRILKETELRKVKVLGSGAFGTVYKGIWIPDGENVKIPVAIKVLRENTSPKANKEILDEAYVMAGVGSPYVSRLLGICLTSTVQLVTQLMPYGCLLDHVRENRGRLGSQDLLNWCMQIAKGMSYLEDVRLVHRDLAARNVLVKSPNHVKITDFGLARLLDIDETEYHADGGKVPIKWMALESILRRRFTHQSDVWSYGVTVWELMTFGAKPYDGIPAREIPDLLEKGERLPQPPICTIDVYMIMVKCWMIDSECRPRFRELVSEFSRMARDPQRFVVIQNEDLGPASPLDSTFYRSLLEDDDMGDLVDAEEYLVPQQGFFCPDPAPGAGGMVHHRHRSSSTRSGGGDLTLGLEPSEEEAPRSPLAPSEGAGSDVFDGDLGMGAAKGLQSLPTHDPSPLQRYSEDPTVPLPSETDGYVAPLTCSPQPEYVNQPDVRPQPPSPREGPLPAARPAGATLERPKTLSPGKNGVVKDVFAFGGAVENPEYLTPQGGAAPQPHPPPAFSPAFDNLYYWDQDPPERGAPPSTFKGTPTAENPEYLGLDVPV

[11] = biological target: Serine/threonine-protein kinase Chk2 (Homo sapiens) (UniProt O96017); conditions: 5 uM
U138-MG = test: Growth inhibition of human U138MG cells after 24 hrs by MTT assay; format: functional
[12] = biological target: Dual specificity protein kinase CLK2 (Homo sapiens) (UniProt P49760); conditions: 5 uM
Sequence of Dual specificity protein kinase CLK2 (Homo sapiens) (P49760 whole entry, looked up): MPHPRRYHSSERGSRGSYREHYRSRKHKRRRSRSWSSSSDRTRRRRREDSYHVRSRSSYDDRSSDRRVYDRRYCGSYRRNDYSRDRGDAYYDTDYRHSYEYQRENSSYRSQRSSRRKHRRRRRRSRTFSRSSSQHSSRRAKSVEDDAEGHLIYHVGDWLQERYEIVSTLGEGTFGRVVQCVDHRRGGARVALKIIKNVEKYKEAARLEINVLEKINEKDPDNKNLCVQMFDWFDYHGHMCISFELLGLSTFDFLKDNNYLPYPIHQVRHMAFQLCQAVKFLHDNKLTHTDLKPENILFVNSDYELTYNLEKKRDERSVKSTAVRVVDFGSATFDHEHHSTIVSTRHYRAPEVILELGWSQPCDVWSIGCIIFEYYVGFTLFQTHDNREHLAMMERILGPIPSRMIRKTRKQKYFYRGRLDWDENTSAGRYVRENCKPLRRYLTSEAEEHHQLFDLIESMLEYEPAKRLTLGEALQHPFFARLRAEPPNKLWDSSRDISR

NCI-H1299 = test: Growth inhibition of human H1299 cells after 24 hrs by MTT assay; format: functional; conditions: NCI-H1299, 24 h
[13] = biological target: Casein kinase I isoform gamma-1 (Homo sapiens) (UniProt Q9HCP0); test: Inhibition of recombinant full length human GST-tagged CK1gamma1 expressed in baculovirus expression system assessed as reduction in enzyme activity at 5 uM in presence of ATP relative to control
786-0 [14] = test: cells; conditions: Homo sapiens, 786-0, 24 h
786-0 [15] = test: Growth inhibition of human 786-0 cells after 24 hrs by MTT assay; format: functional; conditions: 786-0, 24 h
Procedure, shortened: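 786-O grown in RPMI 1640 with 10% FCS, pen/strep, 37 °C, 5% CO2; assays in medium with 0.1% or 0.5% serum. Cells seeded at 1 × 10^4/well, next day given fresh medium with inhibitor at various concentrations, DMSO (0.25%) control, 24 h. MTT 2 h at 37 °C, SDS/HCl solubilization 4 h, absorbance 570 nm. GI50 by linear interpolation on log[c] scale; at least two independent experiments.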

786-0 [16] = test: cells; conditions: Homo sapiens, 786-0, 24 h; remark: listed apart in the source
[17] = biological target: Aurora kinase B (Homo sapiens) (UniProt Q96GD4); test: Inhibition of recombinant full length human His-tagged AURKB expressed in baculovirus expression system assessed as reduction in enzyme activity at 5 uM in presence of ATP relative to control
[18] = Growth inhibition of human RPTEC cells after 24 hrs by MTT assay; format: cell-based
[19] = Growth inhibition of human MCF10A cells after 24 hrs by MTT assay; format: cell-based, MCF-10A
[20] = biological target: Tyrosine-protein kinase ABL1 (Homo sapiens) (UniProt P00519); conditions: 5 uM
Sequence of Tyrosine-protein kinase ABL1 (Homo sapiens) (P00519 whole entry): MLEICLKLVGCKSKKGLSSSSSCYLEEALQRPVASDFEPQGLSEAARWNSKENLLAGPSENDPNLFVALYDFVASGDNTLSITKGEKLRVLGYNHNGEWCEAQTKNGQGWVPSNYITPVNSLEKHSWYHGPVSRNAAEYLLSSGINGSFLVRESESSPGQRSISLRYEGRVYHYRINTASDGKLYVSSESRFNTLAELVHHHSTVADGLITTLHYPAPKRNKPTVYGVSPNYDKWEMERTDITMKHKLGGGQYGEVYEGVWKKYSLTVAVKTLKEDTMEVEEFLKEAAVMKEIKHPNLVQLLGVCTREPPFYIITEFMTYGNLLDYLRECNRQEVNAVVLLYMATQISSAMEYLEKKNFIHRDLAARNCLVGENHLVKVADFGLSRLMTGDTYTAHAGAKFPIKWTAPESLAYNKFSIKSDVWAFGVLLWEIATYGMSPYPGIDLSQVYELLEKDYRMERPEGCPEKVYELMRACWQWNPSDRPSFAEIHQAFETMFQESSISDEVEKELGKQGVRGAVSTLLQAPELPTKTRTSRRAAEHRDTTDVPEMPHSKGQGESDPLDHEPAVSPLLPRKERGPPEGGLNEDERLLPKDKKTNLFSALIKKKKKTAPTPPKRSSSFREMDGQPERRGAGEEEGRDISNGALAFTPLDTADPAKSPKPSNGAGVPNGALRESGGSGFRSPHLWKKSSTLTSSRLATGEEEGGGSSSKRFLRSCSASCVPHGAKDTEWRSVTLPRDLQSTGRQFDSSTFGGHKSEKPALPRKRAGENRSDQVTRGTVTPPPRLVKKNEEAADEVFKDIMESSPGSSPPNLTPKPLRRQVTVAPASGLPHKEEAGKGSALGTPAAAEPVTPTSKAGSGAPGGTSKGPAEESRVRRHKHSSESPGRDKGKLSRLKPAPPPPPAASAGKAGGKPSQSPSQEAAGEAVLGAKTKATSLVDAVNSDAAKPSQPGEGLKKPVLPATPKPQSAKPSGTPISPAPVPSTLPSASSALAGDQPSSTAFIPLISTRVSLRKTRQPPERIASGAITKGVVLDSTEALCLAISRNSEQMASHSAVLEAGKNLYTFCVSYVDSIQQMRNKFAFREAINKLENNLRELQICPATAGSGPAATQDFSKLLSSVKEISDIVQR

[21] = biological target: Cyclin-dependent kinase 1/cyclin B1 (Homo sapiens) (UniProt P06493+P14635); conditions: 5 uM
PC-3 = test: Growth inhibition of human PC3 cells after 24 hrs by MTT assay; format: functional; conditions: PC-3, 24 h
[22] = biological target: T1, Casein kinase II subunit alpha; conditions: HeLa, 40 uM
Target sequence in this assay (P68400 whole entry, looked up): as the sequence (P68400 whole entry) above

`CC(C)(C)c1csc(Nc2ccc(C(=O)O)cc2)n1` showed an IC50 [1] of over 50 µM.
For `Cc1ccc(S(=O)(=O)NC(=O)c2ccc(Nc3nc(-c4ccc5ccccc5c4)cs3)cc2)cc1`, the inhibition of growth at 25 µM (786-0 [2]) was 87%.
`N#Cc1ccc(Nc2nc(-c3ccc4ccccc4c3)cs2)cc1` showed an IC50 [1] of over 50 µM.
Work on `O=C(O)c1ccc(Nc2nc(-c3ccc4ccccc4c3)cs2)cc1O` yielded an inhibition (Homo sapiens) of 53%, an inhibition [3] of 60% and a GI50 (DU-145) of 20 µM. It also gave an inhibition [4] of 20 to 30%, an inhibition [5] of 0% and an inhibition [6] of 23%. The Activity [7] was 21%, the inhibition of growth at 25 µM (786-0 [2]) was 87% and the Activity [8] was 60%. The inhibition [9] was 41%, the Activity [10] was 70% and the inhibition [11] was 20 to 30%. The GI50 (U138-MG) was 13 µM, the inhibition [12] was 20 to 30% and the GI50 (NCI-H1299) was 9 µM. It also gave an inhibition [13] of 32%, an EC50 (786-0 [14]) of 4.9 µM and a GI50 (786-0 [15]) of 5 µM. It also gave an EC50 (786-0 [16]) of 4.6 µM, an inhibition [17] of 62% and a GI50 at 24 h [18] of 27 µM. It also gave a GI50 at 24 h [19] of 10 µM, an inhibition [20] of 20 to 30% and an inhibition [21] of 20 to 30%. For the same compound, the GI50 (PC-3) was 7 µM.
Work on `O=C(O)c1ccc(Nc2nc(-c3ccc(O)cc3O)cs2)cc1` yielded an IC50 [1] of 7 µM.
Work on `CC(=O)OCOC(=O)c1ccc(Nc2nc(-c3cccc([N+](=O)[O-])c3)cs2)cc1` yielded an inhibition of growth at 25 µM (786-0 [2]) of 42%.
In the case of `O=C(O)Cc1ccc(Nc2nc(-c3cccc([N+](=O)[O-])c3)cs2)cc1`, the IC50 [1] is reported as over 50 µM.
For `O=[N+]([O-])c1cccc(-c2csc(Nc3ccccc3)n2)c1`, the IC50 [1] was over 25 µM.
With `O=C(O)c1ccc(Nc2nc(-c3cccc(Br)c3)cs2)cc1` the GI50 (786-0 [15]) was 25 µM and the inhibition [22] was “Active”.
Work on `CS(=O)(=O)NC(=O)c1ccc(Nc2nc(-c3ccc4ccccc4c3)cs2)cc1` yielded an inhibition of growth at 25 µM (786-0 [2]) of 23%.
In the case of `CC(=O)OCOC(=O)c1ccc(Nc2nc(-c3ccsc3)cs2)cc1`, the inhibition of growth at 25 µM (786-0 [2]) is reported as 48%.
`CC(=O)OCOC(=O)c1ccc(Nc2nc(-c3ccc4ccccc4c3)cs2)cc1` gave an inhibition of growth at 25 µM (786-0 [2]) of 45%.
Compound `COC(=O)c1ccc(Nc2nc(-c3cccc([N+](=O)[O-])c3)cs2)cc1` has an IC50 [1] of over 25 µM.
In the case of `c1ccc(Nc2nc(-c3ccc4ccccc4c3)cs2)cc1`, the IC50 [1] is reported as over 50 µM.

Source: ChEMBL document CHEMBL4411336, “2-Aminothiazole Derivatives as Selective Allosteric Modulators of the Protein Kinase CK2. 2. Structure-Based Optimization and Investigation of Effects Specific to the Allosteric Mode of Action” (J Med Chem, 2019)
